Compounds with a hit are over-represented: about 1.9% of the library has one in this group of screens.
DNMT1 block = inhibitors of human DNMT1. P26358. DNMT1 molecular beacon, Hinp1I cleavage, fluorescence. inhibition (reported as % activation of signal), % at 10 µM. hit rate 0.83% among 360,000. AID 588458; in the data active = inhibition above about 50%
SUMO HTRF inh = blocks human SUMOylation mediated by UBC9; P63279; HTRF SUMOylation assay, SAE1/SAE2 + UBC9, in vitro; inhibition, % at 35 µM; hit rate 0.36% among 290,000; in the data active = inhibition above about 50%, passing the limit was not always enough
Scp-1 inhibitor = Scp-1 (human) phosphatase inhibition | hit rate 0.88% among 340,000 | AID 493091 | inhibition, % at 20 µM | Recombinant Scp1, phosphopeptide, malachite green phosphate absorbance;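 active = inhibition above about 50% at 20 µM, limit read from the data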
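Test system – truncated SCP-1 phosphatase (76-261aa) · Reagent – Phosphorylated 17-residue peptide substrate · Incubation – 45 min room-temperature reaction, 5 min colour, 30 min stabiliser · Detection – colorimetric phosphate reagent with accelerator and stabiliser, absorbance at 630 nm · Measure – % inhibition at 20 µM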
LMPTP block = LMPTP (human) inhibition; P24666; recombinant LMPTP-A, OMFP fluorogenic substrate, fluorescence intensity; inhibition, % at 20 µM; hit rate 0.22% among 360,000;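 active = compounds that cut the enzyme signal by at least half of the control window in the single-dose screen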
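Test system – LMPTP-A enzyme · Amount – LMPTP-A at 0.625 nM final in the reaction · Buffer or medium – Bis-Tris pH 6.0, DTT, detergent · Reagent – OMFP 400 µM · Doses – single 20 µM dose · Schedule – reaction 50 min, room temperature, dark · Detection – fluorescence intensity of OMFP turnover product · Evaluation – percent inhibition versus substrate-only and uninhibited controls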
STEP inh = inhibitors of human striatal-enriched phosphatase STEP; inhibition, % at 20 µM; recombinant STEP, OMFP fluorogenic substrate, fluorescence; P54829; hit rate 0.25% among 360,000;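 active = inhibition at 20 µM, scaled per plate between control wells, above about 37%, limit read from the data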
Target sequence (P54829 whole entry, looked up): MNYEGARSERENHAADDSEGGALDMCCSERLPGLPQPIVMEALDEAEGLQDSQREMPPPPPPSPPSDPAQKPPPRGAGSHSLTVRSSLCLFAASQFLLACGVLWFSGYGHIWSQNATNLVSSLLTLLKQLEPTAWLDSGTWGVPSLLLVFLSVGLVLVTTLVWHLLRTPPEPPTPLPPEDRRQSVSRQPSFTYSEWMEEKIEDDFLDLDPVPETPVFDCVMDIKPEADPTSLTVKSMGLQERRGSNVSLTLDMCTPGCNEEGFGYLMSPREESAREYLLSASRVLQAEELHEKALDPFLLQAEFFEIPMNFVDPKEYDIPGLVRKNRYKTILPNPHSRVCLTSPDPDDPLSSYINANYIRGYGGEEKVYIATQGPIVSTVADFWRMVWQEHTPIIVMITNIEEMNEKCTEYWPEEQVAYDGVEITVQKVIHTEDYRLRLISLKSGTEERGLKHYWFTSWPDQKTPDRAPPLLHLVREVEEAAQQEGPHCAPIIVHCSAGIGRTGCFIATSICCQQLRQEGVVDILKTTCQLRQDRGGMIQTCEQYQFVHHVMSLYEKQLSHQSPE
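Material: STEP (striatal-enriched tyrosine phosphatase) enzyme, cell-free | Medium: 50 mM Bis-Tris pH 6.0 with 2.5 mM DTT and 0.005% Tween 20 | Read-out: Percent inhibition scaled to no-enzyme and uninhibited-enzyme controls, plate-pattern corrected | Signal: Fluorescence read at 480 nm ex / 540 nm em | Times: 20 min reaction, room temperature, in the dark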
SUMO1 PPI mod = SUMO1-SIM interaction modulation. hit rate 0.33% among 360,000. SUMO1 binding to a labelled peptide, TR-FRET, 1 h. inhibition, % at 20 µM. P63165; in the data active = inhibition above about 37%
Target sequence (P63165 whole entry, looked up): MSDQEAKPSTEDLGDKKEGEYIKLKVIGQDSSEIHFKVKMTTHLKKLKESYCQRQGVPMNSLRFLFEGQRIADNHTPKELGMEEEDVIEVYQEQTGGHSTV
Large screens that a line does not name were inactive; ! = a repeat was not active.

O=c1[nH][nH]c(=S)n1C1CCCCC1	Scp-1 inhibitor 72 (no result: DNMT1 block, LMPTP block, STEP inh, SUMO1 PPI mod)
COc1ccc(NC(=O)CN2C(=O)/C(=C3\SC(=S)N(CCC(=O)O)C3=O)c3ccccc32)cc1	Scp-1 inhibitor 96.6, LMPTP block 85.6
COc1ccc(NC(=O)NNC(=O)c2ccc3ccccc3c2O)c(OC)c1	none
O=C(COc1ccc2c(-c3ccccc3)cc(=O)oc2c1)Nc1ccc(CCO)cc1	LMPTP block 66
O=C(CNCc1ccco1)Nc1ccc(Oc2ccccc2)cc1	none
O=C(CCCc1nc(-c2ccccc2)no1)Nc1cccnc1	none
CC(C)C(=O)Nc1ccc(C(=O)N/N=C/C2CC3C=CC2C3)cc1 (stereo not drawn)	SUMO1 PPI mod 40
Cc1cccc(N2C(=O)CC(Sc3nc(-c4ccccc4)c4cc(Cl)ccc4n3)C2=O)c1 (stereo not drawn)	SUMO1 PPI mod 44
NC(=O)c1cc(S(=O)(=O)NCCCc2ccccc2)cs1	none
O=C1c2ccccc2C(=O)c2c(Nc3ccc(CCO)cc3)ccc(O)c21	none
Cn1c(SCC(=O)NC2CCCCC2)nnc1-c1cccc(N)c1	SUMO1 PPI mod 41
CC(C)Oc1cccc(-c2cc(C(=O)NC(=S)N(C)c3ccccc3C(=O)O)c3ccccc3n2)c1	none
Cc1c(-c2ccccc2)c(-c2ccc(OCCN(C)C)cc2)n2ccccc12	LMPTP block 80 (no result: SUMO HTRF inh)
CCc1ccc(OCC(=O)N/N=C2\CC(=O)c3ccccc32)cc1	SUMO HTRF inh 87 (no result: Scp-1 inhibitor)
CC[C@@]1(O)C(=O)OCc2c1cc1n(c2=O)Cc2cc3c(N)cccc3nc2-1	SUMO HTRF inh 95, Scp-1 inhibitor 57
CC(C)OC(=O)c1ccc(NC(=O)Cn2c(-c3nonc3N)nc3ccccc32)cc1	SUMO1 PPI mod 43
CN(/N=C/c1ccc(-c2ccc([N+](=O)[O-])cc2)o1)c1ccccc1	none
N#CC(C#N)=C1C=C2C=C(N3CCCCCC3)CCC2CC1 (stereo not drawn)	DNMT1 block active
C=CCOC(=O)c1[nH]c2c(c1C)C(=O)CC(c1ccco1)C2 (stereo not drawn)	Scp-1 inhibitor 60 (no result: DNMT1 block, LMPTP block, STEP inh, SUMO1 PPI mod)
c1coc(C2=Nc3cccc4cccc(c34)N2)c1	SUMO HTRF inh 93.5
CC1=NN(c2ccc(C(=O)O)cc2)C(=O)/C1=C\c1ccc(OC(=O)c2cccs2)cc1	Scp-1 inhibitor 52 (no result: SUMO HTRF inh)
CC1(C)CC(N2CCN(Cc3ccccc3)CC2)=CC(=[N+]2CCCCC2)C1	Scp-1 inhibitor 106
CC(C)(C)S(=O)N1Cc2cc(C(=O)NCC(F)(F)F)nc(-c3cccc(-c4cccc(F)c4)c3)c2[C@H]1CCO (stereo partly drawn)	none (no result: SUMO HTRF inh, Scp-1 inhibitor)
CC(=O)Nc1ccc(C(=O)N/N=C/C2CC3C=CC2C3)cc1 (stereo not drawn)	none
O=C(NCCN1CCc2ccccc2C1)Nc1ccc([N+](=O)[O-])cc1	SUMO HTRF inh 58
Nc1nc(SCc2ccccc2)sc1C(=O)N1CCCCC1	none (no result: SUMO HTRF inh, Scp-1 inhibitor)
O=C(c1ccccc1)c1c2c(cc3sc4ccccc4[n+]13)-c1cccc3cccc-2c13	DNMT1 block 57.6, LMPTP block 69.4
O=C(CSc1ccc(-c2ccco2)nn1)c1cccc([N+](=O)[O-])c1	SUMO HTRF inh 73
COc1ccc2nc(C)cc(N/N=C/c3cccc(OC)c3O)c2c1	none
CCOC(=O)Cc1csc(-n2sc3ccccc3c2=O)n1	Scp-1 inhibitor 74
O=C(C=Cc1ccco1)c1ccc([N+](=O)[O-])cc1	none (no result: SUMO HTRF inh)
O=c1cc(O)n(C2CCCCCC2)c(=O)[nH]1	none
O=C(NN1C(=O)CSC1=S)c1cccnc1	SUMO1 PPI mod 59.7
O=c1[nH]c(C2CCN(S(=O)(=O)Cc3ccccc3)CC2)nc2c1nnn2Cc1cccc(Cl)c1	none
CC1=Nc2ccc(C)cc2/C1=C/c1c(N)n2oc(C)cc2nc1=O	DNMT1 block 55.6!
CCN(CC)CCCn1c(=S)[nH]c2ncccc2c1=O	none
COC(=O)c1ccc(C(=O)N2CCCC(C)(C(=O)NS(=O)(=O)C3CC3)C2)cc1 (stereo not drawn)	none (no result: SUMO HTRF inh, Scp-1 inhibitor)
Cc1cc(C(=O)CSc2nc(N)cc(N)n2)c(C)n1C1CC1	SUMO HTRF inh 50.8
O=C(Nc1ccc(C(=O)O)cc1)/C(=C\c1cccc([N+](=O)[O-])c1)NC(=O)c1ccc(Br)o1	none
Clc1ccc(C2Nc3cccc4cccc(c34)N2)cc1	none
O=[N+]([O-])c1cc(Cl)cc(/C=N/NC(=S)Nc2ccc(S(=O)(=O)N3CCOCC3)cc2)c1O	SUMO HTRF inh 95
Cc1c(C(=O)OCC2CCCO2)[nH]c2c1C(=O)CC(c1ccco1)C2 (stereo not drawn)	DNMT1 block 98, Scp-1 inhibitor 84, LMPTP block 53
CCn1c(SCC(=O)Nc2ccc(C)cc2)nnc1-c1ccc(O)cc1	SUMO1 PPI mod 43.5
COc1ccc(Cc2c3cc(OC)c(OC)cc3cc[n+]2C)cc1OC	Scp-1 inhibitor 101
CCN(CC)c1ccc2cc(-c3nc4ccccc4[nH]3)c(=O)oc2c1	DNMT1 block active
COc1cc(NC(=O)c2ccc(-c3ccc(F)c(F)c3)c3ccoc23)cc(OC)c1OC	none (no result: SUMO HTRF inh, Scp-1 inhibitor)
C[n+]1c(-c2ccccc2)cc2c(=Cc3ccccc3)c3ccccc3n21	DNMT1 block 50 (no result: SUMO HTRF inh)
Cc1oc2cc3oc(=O)c(CCC(=O)NCc4ccccn4)c(C)c3cc2c1C	none
CC(=O)c1ccc2c(c1)C1C=CCC1C(c1ccncc1)N2 (stereo not drawn)	none
Cc1ccc(S(=O)(=O)N(C)C)cc1NC(=O)Nc1ccccc1	none
CCN1CCN(c2ccc(Nc3ccnc4ccccc34)cc2)CC1	LMPTP block 67 (no result: SUMO HTRF inh)
CCC[n+]1c2ccccc2cc2ccccc21	Scp-1 inhibitor 54.7
COc1ccc(C(=O)Nc2cc(-c3nn4c(C)nnc4s3)ccc2C)cc1	none
O=[N+]([O-])c1ccc(C(=Nc2cccc3ccccc23)N2CCOCC2)cc1	none
C/C=C/COC(=O)c1[nH]c2c(c1C)C(=O)CC(c1ccco1)C2 (stereo not drawn)	Scp-1 inhibitor 52, LMPTP block 61
CC1Sc2ccc(S(=O)(=O)NCCc3ccc(Cl)cc3)cc2NC1=O (stereo not drawn)	none
CCOC(=O)C1=C(C)N(C)C(=O)NC1c1cccc(O)c1 (stereo not drawn)	SUMO1 PPI mod 56
O=C(O)c1ccn(CSc2cc(Cl)ccc2Cl)n1	none (no result: SUMO HTRF inh)
COc1ccc(OC)c(C2CC(=O)c3c([nH]c(C(=O)OCC4CCCO4)c3C)C2)c1 (stereo not drawn)	none
O=C(NCCCn1ccnc1)c1cccc(Cl)c1	none

Source: PubChem BioAssay
